Measured values collected from several papers.
Each line is one published result; the experiments were not run side by side.
Effect on: metabolic stability
Species: human

| SMILES | test system | conditions | half-life [min] |
| --- | --- | --- | --- |
| CCOC(=O)NS(=O)(=O)c1sc(CC(C)C)cc1-c1ccc2c(c1)CN(C(C)=O)C2 | liver microsomes | 1 µM, pH 7.4 | 7.8 |
| Cc1cccc(-n2ncc(Br)c(Br)c2=O)c1 | liver microsomes |  | 7.1 |
| Cc1ccc(S(=O)(=O)Nc2cccc(-c3nnn[nH]3)c2)cc1C(F)(F)F | liver microsomes |  | 4 |
| CO[C@@H](C[C@H]1C(C)=CC[C@@H]2[C@]3(C)C[C@H](O[C@@H]4O[C@@H](C)[C@H](OC(=O)c5cccc(O)c5)[C@@H](O[C@@H]5O[C@H](CO)[C@@H](O)[C@H](O)[C@H]5NC(C)=O)[C@H]4O)[C@@H](O)C(C)(C)[C@H]3CC[C@]21C)[C@H](N)C(=O)O.O=C(O)C(F)(F)F | hepatocytes | 1 µM | > 360 |
| CCCCOC(=O)NS(=O)(=O)c1sc(CC(C)C)cc1-c1cccc2c1CN(C(C)=O)C2 | liver microsomes | 1 µM, pH 7.4 | 15 |
| CCCCCCCc1c(C)nc2cc(OC)ccc2c1O | liver microsomes | 1 µM | 10.2 |
| CCCCOC(=O)NS(=O)(=O)c1sc(CC(C)C)cc1-c1ccc2c(c1)CCN(C(C)=O)C2 | liver microsomes | 1 µM, pH 7.4 | 8.7 |
| O=C(NC1CCC1)c1ccc2nc(-c3cccc(NS(=O)(=O)NCCN4CCCCC4)c3)cn2c1 | liver microsomes | 1 µM | 21 |
| O=C1CCN(C(=O)Nc2ccc(F)c(Cl)c2)[C@H]2CCCC[C@@H]12 (relative stereo) | liver microsomes |  | > 56 |
| CNS(=O)(=O)Cc1ccc2[nH]cc(CCN(C)C)c2c1 | hepatocytes | 5 µM | 448 |
| CCNc1nc2c(c(N3CC(=O)Nc4cc(OC)ccc43)n1)CCC2 | liver microsomes |  | 16.7 |
| CCCCOC(=O)NS(=O)(=O)c1sc(CC(C)C)cc1-c1ccc(OC(F)(F)F)c(Cn2ccnc2)c1 | liver microsomes | 1 µM, pH 7.4 | 10 |
| CC[C@@H]1C=CC(=O)O[C@@H]1C[C@@H](O)[C@H](C)[C@H](OC)[C@@H](C)Cc1ccccc1 | liver microsomes |  | 5.4 |
| Cc1ccc(S(=O)(=O)Nc2cccc(-c3nnn[nH]3)c2)cc1C | liver microsomes |  | 2 |
| O=C(c1ccc(F)cc1)C1CCN(CCn2c(=O)[nH]c3ccccc3c2=O)CC1 | liver microsomes |  | 38.8 |
| O=C(OC(C(F)(F)F)C(F)(F)F)N1CCc2ccccc2C1 | liver microsomes |  | 21 |
| O=C(CC1Cc2ccccc2C1)N[C@H](CN1CCCC1)[C@H](O)c1ccc2c(c1)OCCO2 | liver microsomes |  | 28 |
| COc1ccc2nc3cc(Cl)ccc3c(Nc3cc(CN4CCCC4)c(O)c(CN4CCCC4)c3)c2n1 | hepatocytes | 1 µM | 468 |
| CCS(=O)(=O)Nc1ccc(OCCOCCOCCOCCOc2ccc(NS(=O)(=O)CC)cc2-c2cn(C)c(=O)c3ccccc23)c(-c2cn(C)c(=O)c3ccccc23)c1 | liver microsomes |  | < 2.3 |
| O=C(N[C@H](Cc1c[nH]c2ccccc12)C(=O)Nc1ccncc1)c1ccc(-c2cc(F)ccc2F)cc1F | liver microsomes |  | 17 |
| CC(C)NCC(O)COc1cccc2ccccc12 (stereo not shown) | liver microsomes | 1 µM, pH 7.4 | 58.6 |
| CC(C)NCC(O)COc1cccc2ccccc12 (stereo not shown) | liver microsomes | 1 µM | 57.8 |
| CCN(CC)S(=O)(=O)c1ccc(S(=O)(=O)N2CCC[C@@H](C(=O)N3CCC(F)(F)CC3)C2)cc1 | liver microsomes | 1.05 µM | 2.7 |
| CC[C@@H]1C=CC(=O)O[C@@H]1C[C@@H](O)[C@H](C)[C@H](O)[C@@H](C)Cc1ccc(F)cc1 | liver microsomes |  | < 7.7 |
| CCSC1CC(=O)C(C)(CCC(=O)Nc2c(O)ccc(C(=O)O)c2O)C2C3CC4CC12CC4(C)O3 (stereo not shown) | liver microsomes |  | 22 |
| NCc1ccccc1 | hepatocytes | 5 µM | 76.3 |
| O=C(N[C@H](Cc1c[nH]c2ccccc12)C(=O)Nc1ccncc1)c1ccc(-c2ccc(F)c(F)c2)cc1F | liver microsomes |  | 18 |
| C/C=C/C[C@H](C)[C@@H](OC)[C@@H](C)[C@H](O)C[C@H]1OC(=O)C=C[C@H]1CC | liver microsomes |  | < 7 |
